For series [1], the system named is Plasmodium gallinaceum. Kind of series: Antimalarial activity against Plasmodium gallinaceum vectored in Aedes fluviatilis infected in chicken assessed as reduction in parasite growth at 25 mg/kg, po measured immediately by Giemsa staining based microscopic analysis relative to control. The settings on record: time 0 hrs. On the set-up: scale not given: the % may be the effect or the level left. Format: functional. The essentials:
(§1)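 One-day-old chickens infected intramuscularly with P. gallinaceum-infected erythrocytes; parasitemia and gametocytemia followed by daily Giemsa-stained smears. Chickens with rising parasitemia below 10% fed to starved (12 h) female Ae. fluviatilis (kept 28 °C, 80% humidity) at 0 h (control) and 4 h after dosing (test compound 25–50 mg/kg; PQ 15 mg/kg). Oocyst counts and mosquito infection rates compared with nontreated groups.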

Series [2] concerns Plasmodium gallinaceum. Kind of series: Antimalarial activity against Plasmodium gallinaceum vectored in Aedes fluviatilis infected in chicken assessed as reduction in mosquito infection at 25 mg/kg, po measured after 4 hrs by Giemsa staining based microscopic analysis relative to control. Format: functional. Summed up:
as §1

The subject of series [3] is J774.A1. Kind of series: Inhibition of LPS-induced NO production in mouse J774.A1 cells incubated for 24 hrs by Griess reagent based assay. The class given is functional, cell-based. The settings on record: dose microM 0.5-25, time 24.0 hrs. The essentials: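 Compounds made as 10 mM DMSO stocks and diluted in medium. J774A.1 cells pre-incubated with compounds at 25 μM for screening, or 0.5–25 μM for dose-response, with dexamethasone 1 μM or 0.2% DMSO as controls. Stimulated with LPS 37.5 ng/ml plus IFNγ 25 U/ml for 24 h at 37 °C, 5% CO2. Supernatant nitrite measured by Griess at 540 nm. Triplicate, mean ± SEM.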
A general note: Griess reagent forms a coloured azo dye with nitrite.

Series [4] in a line: Selectivity index, ratio of MDL50 for monkey BGM cells to IC50 for Plasmodium falciparum CQR (W2 clone) infected in human Erythrocyte. Format: toxicity. Summed up: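 SI calculated as MLD50 in BGM cells (neutral red, 24 h) divided by IC50 against P. falciparum W2 (SYBR, 48 h).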
Series [5] can be described thus: Cytotoxicty against mouse J774.A1 cells assessed as cell viability at 25 uM incubated for 24 hrs by resazurin dye based assay (reference value: 100 %). As to conditions: read-out: Activity. The essentials: (§2)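 J774A.1 macrophages grown in DMEM with 10% FBS and 0.1% gentamycin, seeded at 1×10^5 cells/well. Exposed to compounds at 0, 12.5, 25, 50 or 100 μM for 24 h. Resazurin (10 μg/ml) added for 3 h, then fluorescence read. Run in triplicate. Viability given as percent of 0.2% DMSO-treated cells.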
Background: Alamar Blue is a resazurin reagent that responds to reducing activity.

Series [6] can be described thus: Cytotoxicty against mouse J774.A1 cells assessed as cell viability at 50 uM incubated for 24 hrs by resazurin dye based assay (reference value: 100 %). As to conditions: read-out: Activity. Summed up: as §2
Series [7] has as its system Plasmodium gallinaceum. Description: Antimalarial activity against Plasmodium gallinaceum vectored in Aedes fluviatilis infected in chicken assessed as reduction in parasite growth at 50 mg/kg, po measured immediately by Giemsa staining based microscopic analysis relative to control. The class given is functional. More on the design: scale not given: the % may be the effect or the level left. As to conditions: time 0 hrs. The essentials:
as §1

The nature of series [8]: Cytotoxicity against monkey BGM cells assessed as reduction in cell viability incubated for 24 hrs by neutral red dye based assay. As to conditions: chlorocebus aethiops, read-out: MDL50. Summed up: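 BGM monkey kidney cells grown in RPMI 1640 with 10% heat-inactivated fetal serum and gentamicin, 5% CO2, 37 °C. Cells allowed to adhere for 24 h, then exposed to compounds at 1000–1 μg/mL for 24 h. Neutral red uptake for 3 h, formaldehyde/CaCl2 fix, alcohol-acetic acid elution, absorbance at 540 nm. Viability taken as percent of untreated cells after background subtraction. MLD50 derived from this.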

In series [9] the test system is J774.A1. Kind of series: Inhibition of LPS-induced TNFalpha production in mouse J774.A1 cells incubated for 24 hrs by ELISA. The settings on record: dose microM 0.5-25, time 24.0 hrs. The class given is functional, cell-based. Summed up:
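J774A.1 cells seeded at 2×10^6 cells/well. Pretreated with vehicle, dexamethasone 1 μM, or compounds at 0.5–25 μM. Stimulated with LPS 100 ng/ml for 24 h. Supernatants stored at −20 °C, then TNFα measured by sandwich ELISA in pg/mL. Triplicate, mean ± SEM.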
(An ELISA detects its analyte on a solid surface through an enzyme-linked reagent.)

Series [10] in a line: Cytotoxicty against mouse J774.A1 cells assessed as cell viability at 100 uM incubated for 24 hrs by resazurin dye based assay (reference value: 100 %). As to conditions: read-out: Activity. Summed up:
as §2

Series [11] deals with Plasmodium falciparum. Kind of series: Antimalarial activity against Plasmodium falciparum CQR (W2 clone) infected in human erythrocyte assessed as reduction in parasite growth incubated for 48 hrs by SYBR assay. Format: functional, organism-based. Summed up:
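W2 parasites cultured in A+ human erythrocytes in RPMI 1640 with ALBUMAX II, candle jar, 37 °C. Rings synchronized with sorbitol, then exposed to serial dilutions at 0.5% parasitemia and 2% hematocrit for 48 h at 37 °C. Lysis buffer with SYBR Safe, 30 min in the dark, fluorescence read at ex 485 nm. IC50 from sigmoid curve fit against drug-free control.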

Series [12] in a line: Cytotoxicty against mouse J774.A1 cells assessed as cell viability at 12.5 uM incubated for 24 hrs by resazurin dye based assay (reference value: 100 %). As to conditions: read-out: Activity. Summed up:
as §2

For series [13], the system named is Plasmodium gallinaceum. Kind of series: Antimalarial activity against Plasmodium gallinaceum vectored in Aedes fluviatilis infected in chicken assessed as reduction in mosquito infection at 25 mg/kg, po measured immediately by Giemsa staining based microscopic analysis relative to control. The class given is functional. On the set-up: scale not given: the % may be the effect or the level left. As to conditions: time 0 hrs. The essentials: as §1

Series [14] has as its system Plasmodium gallinaceum. Description: Antimalarial activity against Plasmodium gallinaceum vectored in Aedes fluviatilis infected in chicken assessed as reduction in oocyst number at 50 mg/kg, po measured immediately by Giemsa staining based microscopic analysis. As to conditions: time 0 hrs. Format: functional. Summed up:
as §1

Series [15] deals with Plasmodium gallinaceum. Description: Antimalarial activity against Plasmodium gallinaceum vectored in Aedes fluviatilis infected in chicken assessed as reduction in mosquito infection at 50 mg/kg, po measured after 4 hrs by Giemsa staining based microscopic analysis relative to control. The class given is functional. Summed up: as §1
Series [16] relates to Plasmodium gallinaceum. Kind of series: Antimalarial activity against Plasmodium gallinaceum vectored in Aedes fluviatilis infected in chicken assessed as reduction in oocyst number at 50 mg/kg, po measured after 4 hrs by Giemsa staining based microscopic analysis relative to control. More on the design: scale not given: the % may be the effect or the level left. Format: functional. Summed up: as §1

Series [17] deals with Plasmodium gallinaceum. Kind of series: Antimalarial activity against Plasmodium gallinaceum vectored in Aedes fluviatilis infected in chicken assessed as reduction in oocyst number at 25 mg/kg, po measured after 4 hrs by Giemsa staining based microscopic analysis relative to control. Format: functional. More on the design: scale not given: the % may be the effect or the level left. The essentials:
as §1

Series [18] relates to Plasmodium gallinaceum. Description: Antimalarial activity against Plasmodium gallinaceum vectored in Aedes fluviatilis infected in chicken assessed as reduction in oocyst number at 25 mg/kg, po measured immediately by Giemsa staining based microscopic analysis. The class given is functional. As to conditions: time 0 hrs. The essentials:
as §1

The test system of series [19] is Plasmodium gallinaceum. Description: Antimalarial activity against Plasmodium gallinaceum vectored in Aedes fluviatilis infected in chicken assessed as reduction in gametocyte stage at 25 mg/kg, po measured immediately by Giemsa staining based microscopic analysis relative to control. As to conditions: time 0 hrs. On the set-up: scale not given: the % may be the effect or the level left. Format: functional. The essentials:
as §1

Series [20] deals with Plasmodium gallinaceum. Kind of series: Antimalarial activity against Plasmodium gallinaceum vectored in Aedes fluviatilis infected in chicken assessed as reduction in gametocyte stage at 50 mg/kg, po measured immediately by Giemsa staining based microscopic analysis relative to control. Format: functional. On the set-up: scale not given: the % may be the effect or the level left. As to conditions: time 0 hrs. Summed up:
as §1

Series [21] has as its system Plasmodium gallinaceum. Kind of series: Antimalarial activity against Plasmodium gallinaceum vectored in Aedes fluviatilis infected in chicken assessed as reduction in mosquito infection at 50 mg/kg, po measured immediately by Giemsa staining based microscopic analysis relative to control. The class given is functional. More on the design: scale not given: the % may be the effect or the level left. As to conditions: time 0 hrs. The essentials: as §1

Series [22] relates to Plasmodium gallinaceum. Kind of series: Antimalarial activity against Plasmodium gallinaceum vectored in Aedes fluviatilis infected in chicken assessed as reduction in gametocyte stage at 15 mg/kg, po measured immediately by Giemsa staining based microscopic analysis relative to control. The settings on record: time 0 hrs. On the set-up: scale not given: the % may be the effect or the level left. The class given is functional. The essentials:
as §1

Series [23] deals with Plasmodium gallinaceum. Kind of series: Antimalarial activity against Plasmodium gallinaceum vectored in Aedes fluviatilis infected in chicken assessed as reduction in oocyst number at 15 mg/kg, po measured immediately by Giemsa staining based microscopic analysis. Format: functional. The settings on record: time 0 hrs. The essentials:
as §1

The subject of series [24] is Plasmodium gallinaceum. Description: Antimalarial activity against Plasmodium gallinaceum vectored in Aedes fluviatilis infected in chicken assessed as reduction in mosquito infection at 15 mg/kg, po measured after 4 hrs by Giemsa staining based microscopic analysis relative to control. The class given is functional. Summed up: as §1
Series [25] concerns Plasmodium gallinaceum. Kind of series: Antimalarial activity against Plasmodium gallinaceum vectored in Aedes fluviatilis infected in chicken assessed as reduction in mosquito infection at 15 mg/kg, po measured immediately by Giemsa staining based microscopic analysis relative to control. As to conditions: time 0 hrs. On the set-up: scale not given: the % may be the effect or the level left. The class given is functional. Summed up:
as §1

For series [26], the system named is Plasmodium gallinaceum. Description: Antimalarial activity against Plasmodium gallinaceum vectored in Aedes fluviatilis infected in chicken assessed as reduction in oocyst number at 15 mg/kg, po measured after 4 hrs by Giemsa staining based microscopic analysis relative to control. Format: functional. On the set-up: scale not given: the % may be the effect or the level left. Summed up: as §1

The test system of series [27] is Plasmodium gallinaceum. Kind of series: Antimalarial activity against Plasmodium gallinaceum vectored in Aedes fluviatilis infected in chicken assessed as reduction in parasite growth at 15 mg/kg, po measured immediately by Giemsa staining based microscopic analysis relative to control. Format: functional. More on the design: scale not given: the % may be the effect or the level left. As to conditions: time 0 hrs. The essentials: as §1

The values below come from ChEMBL document CHEMBL4699631, “Antimalarial and anti-inflammatory activities of new chloroquine and primaquine hybrids: Targeting the blockade of malaria parasite transmission” (Bioorg Med Chem, 2020).

Consider `COc1cc(NC(C)CCCNC(=O)C(F)(F)c2cc(Cl)ccc2NC(C)=O)c2ncccc2c1` (stereo not given), for which the Activity is on record as 4.7% in [1]; 10.3% in series [7]; 89% in [13]; 166 in series [14]; 81.3% in series [16]; 0% in series [17]. The Activity in series [18] amounted to 56; in [19], 41%; in series [20], 42%; in series [21] it was 95%. Further, in [2], the inhibition in vivo (as a rule, the share of the control response that was lost under treatment) at 25 mg/kg was 5%. For the same compound, the inhibition result in series [3] and in [9] was “Dose-dependent effect” throughout. For the same compound, in series [4], the selectivity ratio stood at 1.6. The viability at 24 h, 25 µM in series [5] stood at 96.8%. Besides, the viability at 24 h, 50 µM in series [6] amounted to 56.2%. In addition, in series [8], the CC50 at 24 h was 13.6 µM. Moreover, the viability at 24 h, 100 µM in [10] was determined as 33.9%. Further, the IC50 (in general, the midpoint of a concentration-inhibition curve) in series [11] is 8.4 µM. Also, in series [12], the viability at 24 h, 12.5 µM came out at 100%. Moreover, the inhibition in vivo at 50 mg/kg in [15] is 15%.
`COc1cc(NC(C)CCCN)c2ncccc2c1` (stereo not given) [PRIMAQUINE]: the Activity turned out to be 45% in series [22]; 41 in series [23]; 85% in [25]; 100% in series [26]; 7% in series [27]. In series [4], the selectivity ratio is 255. Also, the CC50 at 24 h in series [8] was 483 µM. In [11], the IC50 came to 1.9 µM. Moreover, the inhibition in vivo at 15 mg/kg in series [24] amounted to 100%.
